Measured values taken from PMC2868107 (Biochemistry, 2010).
Where two headings read alike, the source gives them in different places. Blank lines part the entries; values can stand above or below the molecule they belong to. Where a SMILES comes first, the peptide text is derived from it. Where no end group is shown, it is not given here.

What was measured:
neuropilin-2 = biological target: T1, neuropilin-2 (Homo sapiens, UniProt O60462); assay: Sedimentation velocity analytical ultracentrifugation with neuropilin-2; type: binding
T1 sequence (O60462 276-595 limits assumed): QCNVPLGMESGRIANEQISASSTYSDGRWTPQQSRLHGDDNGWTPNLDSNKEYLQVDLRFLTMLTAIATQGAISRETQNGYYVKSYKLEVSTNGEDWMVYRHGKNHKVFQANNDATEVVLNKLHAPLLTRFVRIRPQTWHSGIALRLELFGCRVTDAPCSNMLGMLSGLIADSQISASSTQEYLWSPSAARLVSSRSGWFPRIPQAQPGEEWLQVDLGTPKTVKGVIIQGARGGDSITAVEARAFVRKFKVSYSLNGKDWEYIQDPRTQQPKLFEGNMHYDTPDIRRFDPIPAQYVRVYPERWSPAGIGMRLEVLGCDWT
Procedure, shortened: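 Sedimentation velocity was run at 4°C and 40,000 rpm in 10 mM Tris pH 7.5, 150 mM NaCl, 1 mM sodium azide. Human neuropilin-2 b1b2 was held at 8 μM. The oxidised dimeric C-terminal Sema3F peptide was added at 2.5X molar excess. Absorbance was read at 280 nm. Sedimentation coefficient distributions (0.1–6 s) were fit to numerical Lamm equation solutions, using calculated buffer density, viscosity and partial specific volumes.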

[1] = biological target: Neuropilin-1 (Homo sapiens) (UniProt O14786); assay: SPR; details: cited from earlier work
Neuropilin-1 (Homo sapiens), sequence (O14786 22-923): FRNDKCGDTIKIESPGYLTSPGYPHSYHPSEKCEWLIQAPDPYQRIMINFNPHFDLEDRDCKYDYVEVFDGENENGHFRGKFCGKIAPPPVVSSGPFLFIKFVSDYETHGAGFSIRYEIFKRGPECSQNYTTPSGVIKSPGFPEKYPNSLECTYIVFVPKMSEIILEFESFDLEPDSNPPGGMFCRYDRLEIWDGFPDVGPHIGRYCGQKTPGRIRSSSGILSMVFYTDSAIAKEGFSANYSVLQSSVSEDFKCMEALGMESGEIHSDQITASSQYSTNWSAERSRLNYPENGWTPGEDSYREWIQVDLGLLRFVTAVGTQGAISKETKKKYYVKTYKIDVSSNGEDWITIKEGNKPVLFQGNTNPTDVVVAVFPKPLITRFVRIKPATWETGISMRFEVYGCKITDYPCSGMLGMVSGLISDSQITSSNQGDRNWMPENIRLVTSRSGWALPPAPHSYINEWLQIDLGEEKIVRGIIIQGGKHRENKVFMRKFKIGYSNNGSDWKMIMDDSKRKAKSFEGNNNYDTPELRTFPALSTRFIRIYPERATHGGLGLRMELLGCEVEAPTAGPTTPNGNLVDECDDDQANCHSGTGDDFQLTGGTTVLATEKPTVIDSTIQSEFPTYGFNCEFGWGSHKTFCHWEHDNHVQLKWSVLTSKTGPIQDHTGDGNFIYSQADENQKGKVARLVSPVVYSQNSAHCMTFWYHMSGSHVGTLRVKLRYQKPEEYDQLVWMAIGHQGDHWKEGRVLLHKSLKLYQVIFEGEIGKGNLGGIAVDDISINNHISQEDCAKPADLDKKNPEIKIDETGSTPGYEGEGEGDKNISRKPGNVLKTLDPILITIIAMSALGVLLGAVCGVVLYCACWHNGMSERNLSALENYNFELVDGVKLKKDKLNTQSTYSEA

axon = details: cited from earlier work
neuropilin-1 [2] = details: cited from earlier work
neuropilin-1 [3] = biological target: T2, neuropilin-1 (Homo sapiens, UniProt O14786); type: binding
T2 sequence (O14786 273-586 limits assumed): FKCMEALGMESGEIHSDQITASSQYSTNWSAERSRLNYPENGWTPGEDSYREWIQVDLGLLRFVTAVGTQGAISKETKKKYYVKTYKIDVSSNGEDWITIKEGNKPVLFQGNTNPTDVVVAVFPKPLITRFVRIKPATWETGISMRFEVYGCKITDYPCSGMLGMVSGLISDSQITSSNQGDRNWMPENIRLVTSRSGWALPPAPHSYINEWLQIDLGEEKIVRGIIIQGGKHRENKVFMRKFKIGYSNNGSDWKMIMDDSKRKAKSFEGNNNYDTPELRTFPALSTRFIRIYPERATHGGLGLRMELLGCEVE

furin = assay: Furin processing of Sema3F C-terminus; type: cell-based; details: C-terminal Hgh fusion, western blot
Procedure, shortened: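 The C-terminal neuropilin-binding region of human Sema3F (residues 605-785) was fused to human growth hormone. Cells were kept in α-MEM with 5% FBS, moved at 80% confluence to serum-free Hybridoma-SFM, and PEI-transfected with 1 μg DNA/mL at a 3:1 PEI:DNA ratio. Hosts were CHO, furin-deficient FD11, furin-overexpressing CHO, and COS-7 with or without furin inhibitors. Media were western-blotted with anti-Hgh polyclonal (1:10,000) and HRP anti-rabbit (1:20,000) antibodies, then chemiluminescence.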

[4] = biological target: T3, core ligand binding region (b1b2) of human neuropilin-2 (human, UniProt O60462 277-592); assay: AUC
T3 sequence (looked up): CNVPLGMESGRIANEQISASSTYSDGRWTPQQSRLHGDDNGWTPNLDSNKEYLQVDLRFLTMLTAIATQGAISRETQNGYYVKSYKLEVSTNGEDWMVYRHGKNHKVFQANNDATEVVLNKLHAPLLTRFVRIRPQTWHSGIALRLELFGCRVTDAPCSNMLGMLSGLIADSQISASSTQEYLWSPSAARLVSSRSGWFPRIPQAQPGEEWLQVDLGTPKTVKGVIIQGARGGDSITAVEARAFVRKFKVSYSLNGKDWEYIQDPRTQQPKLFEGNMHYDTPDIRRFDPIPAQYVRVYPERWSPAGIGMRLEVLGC

[5] = biological target: core ligand binding region (b1b2) of human neuropilin-1 (human) (UniProt O14786); assay: plate-based inhibition assay
core ligand binding region (b1b2) of human neuropilin-1 (human), sequence (O14786 22-923): as the sequence (O14786 22-923) above

[6] = biological target: core ligand binding region (b1b2) of human neuropilin-1 (human) (UniProt O14786); assay: plate-based inhibition assay; remark: listed apart in the source

- % of species, peak a (neuropilin-2; neuropilin-2 8 μM + C-Sema 2.5X molar excess, free C-Sema): 32%
- c(M), peak a (neuropilin-2; neuropilin-2 8 μM + C-Sema 2.5X molar excess, free C-Sema (expected 10.7 kDa)): 11.1 ± 0.6 kDa
- % of species, peak c (neuropilin-2; neuropilin-2 8 μM + C-Sema 2.5X molar excess, neuropilin-2 dimer): 4%
- % of species, peak b (neuropilin-2; neuropilin-2 8 μM + C-Sema 2.5X molar excess, neuropilin-2 monomer): 58%
Molecule: GLIHQYCQGYWRHVPPSPREAPGAPRSPEPDQKKPRNRRHHPPDT (disulfide (positions not given here)) [C-Sema]
- interaction with neuropilin-2 by sedimentation velocity (neuropilin-2; neuropilin-2 8 μM, peptide 2.5X molar excess): no significant interaction with neuropilin-2

Molecule: VEGF (from UniProt P15692)
- Kd [1]: 2000 nM

Molecule: VEGF
- effect on semaphorin mediated growth cone collapse (axon): directly antagonize semaphorin mediated growth cone collapse
- increase in apparent affinity of VEGF with four fold higher neuropilin density (neuropilin-1 [2]): twenty

- IC50 (neuropilin-1 [3]): 10.5 ± 2 µM
Molecule: CC(C)C[C@H](NC(=O)[C@H](Cc1c[nH]c2ccccc12)NC(=O)[C@@H](NC(=O)[C@H](C)N)[C@@H](C)O)C(=O)N1CCC[C@H]1C(=O)N1CCC[C@H]1C(=O)N[C@@H](CCCNC(=N)N)C(=O)O [ATWLPPR] (H-ATWLPPR-OH)

B1: Sema3F (Ig-basic): C-terminal neuropilin binding region of human Sema3F (residues 605-785) with C-terminal human growth hormone fusion (protein)
chain: ANKNAVESVQYGVAGSAAFLECQPRSPQATVKWLFQRDPGDRRREIRAEDRFLRTEQGLLLRALQLSDRGLYSCTATENNFKHVVTRVQLHVLGRDAVHAALFPPLSMSAPPPPGAGPPTPPYQELAQLLAQPEVGLIHQYCQGYWRHVPPSPREAPGAPRSPEPQDQKKPRNRR
modifications: left off: Human Growth Hormone (Hgh), N-terminal, kept
- processing state of Sema3F (furin; CHO cells overexpressing furin): only the processed form
- processing state of Sema3F (furin; COS-7 cells, no furin inhibitor): nearly completely processed
- proteolytic processing of Sema3F (fraction processed) (furin; Cos7 cells, no furin inhibitor): > 95%
- processing state of Sema3F (furin; FD11 CHO cells lacking furin activity): solely the unprocessed form
- processing state of Sema3F (furin; wild-type CHO cells): a mixture of processed and unprocessed forms

- % of species, peak b (neuropilin-2; neuropilin-2 alone, 8 μM, dimer): 3%
- c(M), peak b (neuropilin-2; neuropilin-2 alone, 8 μM, dimer (expected 76.8 kDa)): 74.3 ± 3.0 kDa
- s20,w, peak b (neuropilin-2; neuropilin-2 alone, 8 μM, dimer, 4°C, 10 mM Tris pH 7.5, 150 mM NaCl): 4.73 S
- % of species, peak a (neuropilin-2; neuropilin-2 alone, 8 μM, monomer): 97%
- c(M), peak a (neuropilin-2; neuropilin-2 alone, 8 μM, monomer (expected 38.4 kDa)): 37.9 ± 1.9 kDa
- c(M), peak a (neuropilin-2; neuropilin-2 alone, 8 μM, monomer (expected 38.4 kDa), listed as neuropilin-2): 37.9 kDa
- s20,w, peak a (neuropilin-2; neuropilin-2 alone, 8 μM, monomer, 4°C, 10 mM Tris pH 7.5, 150 mM NaCl): 3.03 S
B2: Neuropilin-2: core ligand binding region (b1b2) of human neuropilin-2 (protein)
chain: CNVPLGMESGRIANEQISASSTYSDGRWTPQQSRLHGDDNGWTPNLDSNKEYLQVDLRFLTMLTAIATQGAISRETQNGYYVKSYKLEVSTNGEDWMVYRHGKNHKVFQANNDATEVVLNKLHAPLLTRFVRIRPQTWHSGIALRLELFGCRVTDAPCSNMLGMLSGLIADSQISASSTQEYLWSPSAARLVSSRSGWFPRIPQAQPGEEWLQVDLGTPKTVKGVIIQGARGGDSITAVEARAFVRKFKVSYSLNGKDWEYIQDPRTQQPKLFEGNMHYDTPDIRRFDPIPAQYVRVYPERWSPAGIGMRLEVLGC

- stoichiometry N [4]: 1 neuropilin-2:C-furSema
- IC50 [5]: 46 nM
- IC50 [6]: 45 nM
Molecule: GLIHQYCQGYWRHVPPSPREAPGAPRSPEPQDQKKPRNRR (also: disulfide-linked dimer (interchain disulfide))
